Consider 13 molecules from ChEMBL document CHEMBL4808162, “Constraining the Side Chain of C-Terminal Amino Acids in Apelin-13 Greatly Increases Affinity, Modulates Signaling, and Improves the Pharmacokinetic Profile” (J Med Chem, 2021).

Peptide text beside a SMILES is read from it.

Data set [1] concerns Rattus norvegicus. Put plainly: Hypotensive effect in Sprague-Dawley rat assessed as drop in mean arterial blood pressure at 19.6 nmol/kg, iv bolus injection measured after 1 min. The class given is functional. The gist of the method: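 Male Sprague-Dawley rats (250−300 g) under ketamine/xylazine (87/13 mg/kg i.m.) on a thermostatic pad. Mean arterial pressure recorded through a right carotid catheter. Saline vehicle bolus given, then 5 min later the peptide i.v. at 19.6 nmol/kg (n = 5) or 65 nmol/kg.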

Data set [2] has as its target T1, Apelin receptor (Homo sapiens, UniProt P35414).
T1 sequence (P35414 whole entry): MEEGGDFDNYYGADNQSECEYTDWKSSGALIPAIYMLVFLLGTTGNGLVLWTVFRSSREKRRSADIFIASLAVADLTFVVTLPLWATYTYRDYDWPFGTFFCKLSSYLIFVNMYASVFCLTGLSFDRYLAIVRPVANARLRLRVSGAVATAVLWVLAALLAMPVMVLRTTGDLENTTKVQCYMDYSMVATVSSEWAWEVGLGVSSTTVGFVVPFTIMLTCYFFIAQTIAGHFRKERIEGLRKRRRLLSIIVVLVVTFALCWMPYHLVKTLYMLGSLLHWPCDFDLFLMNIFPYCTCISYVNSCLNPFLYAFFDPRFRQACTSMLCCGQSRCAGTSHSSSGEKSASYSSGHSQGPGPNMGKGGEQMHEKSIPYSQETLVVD
Put plainly: Displacement of [125I] [NIe75,Tyr77]Pyr-apelin-13 from YFP-tagged human APJ receptor expressed in HEK293 cells incubated for 1 hr by gamma counting analysis. The class given is cell-based.

The target of data set [3] is T1, Apelin receptor. In words: Agonist activity at human APJ receptor expressed in HEK293T cells co-expressing Galphai1 RlucII assessed as dissociation of Galphai1 from Gbetta/gamma subunit measured using coelenterazine luciferase substrate incubated for 5 mins by BRET assay. The class given is functional, cell-based, HEK293.
Data set [4] addresses T1, Apelin receptor. In words: Agonist activity at human APJ receptor expressed in HEK293T cells co-expressing PDZ-Rho-Gef-RLucll and rGFP-CAAX assessed as induction of recruitment of Galpha12 to cell membrane using coelenterazine luciferase substrate incubated for 5 mins by BRET assay. The class given is functional, cell-based, HEK293.
In data set [5] the target is T1, Apelin receptor. Put plainly: Agonist activity at human APJ receptor expressed in HEK293 cells co-expressing Rlucll-beta-arrestin2 assessed as induction of beta-arrestin2 recruitment to receptor incubated for 30 mins by BRET assay. It counts as functional, cell-based.
Data set [6] in a line: Stability in Sprague-Dawley rat plasma assessed as half life measured up to 24 hrs by UPLC-MS analysis. It counts as ADME, cell-free. The procedure, abridged: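 Peptide (6 μL of 1 mM aqueous solution) incubated with 27 μL male Sprague-Dawley rat plasma at 37 °C. Time points 0, 1, 2, 4, 7, 24 h, or 0–120 min for labile peptides. Reaction quenched with acetonitrile-ethanol containing N,N-dimethylbenzamide internal standard, filtered, then UPLC-MS. t1/2 from one-phase exponential decay; at least three experiments.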

The target of data set [7] is Angiotensin-converting enzyme 2 (Rattus norvegicus, UniProt Q5EGZ1). Put plainly: Stability of the compound assessed as recombinant rat ACE2-mediated degradation measured up to 24 hrs by UPLC-MS analysis. The class given is ADME. The gist of the method:
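Recombinant rat ACE2 at 20 nM final in 100 mM Tris-HCl, 100 mM NaCl, 10 μM ZnCl2, pH 7.4. Peptide at 50 μM final with N,N-dimethylbenzamide internal standard, incubated 1, 2 and 24 h at 37 °C with shaking. Reaction stopped with EDTA; blank used pre-inactivated enzyme. Remaining peptide measured by UPLC-MS in SIM mode, oxidized forms summed; n = 3.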

Sequence of Angiotensin-converting enzyme 2 (Q5EGZ1 whole entry): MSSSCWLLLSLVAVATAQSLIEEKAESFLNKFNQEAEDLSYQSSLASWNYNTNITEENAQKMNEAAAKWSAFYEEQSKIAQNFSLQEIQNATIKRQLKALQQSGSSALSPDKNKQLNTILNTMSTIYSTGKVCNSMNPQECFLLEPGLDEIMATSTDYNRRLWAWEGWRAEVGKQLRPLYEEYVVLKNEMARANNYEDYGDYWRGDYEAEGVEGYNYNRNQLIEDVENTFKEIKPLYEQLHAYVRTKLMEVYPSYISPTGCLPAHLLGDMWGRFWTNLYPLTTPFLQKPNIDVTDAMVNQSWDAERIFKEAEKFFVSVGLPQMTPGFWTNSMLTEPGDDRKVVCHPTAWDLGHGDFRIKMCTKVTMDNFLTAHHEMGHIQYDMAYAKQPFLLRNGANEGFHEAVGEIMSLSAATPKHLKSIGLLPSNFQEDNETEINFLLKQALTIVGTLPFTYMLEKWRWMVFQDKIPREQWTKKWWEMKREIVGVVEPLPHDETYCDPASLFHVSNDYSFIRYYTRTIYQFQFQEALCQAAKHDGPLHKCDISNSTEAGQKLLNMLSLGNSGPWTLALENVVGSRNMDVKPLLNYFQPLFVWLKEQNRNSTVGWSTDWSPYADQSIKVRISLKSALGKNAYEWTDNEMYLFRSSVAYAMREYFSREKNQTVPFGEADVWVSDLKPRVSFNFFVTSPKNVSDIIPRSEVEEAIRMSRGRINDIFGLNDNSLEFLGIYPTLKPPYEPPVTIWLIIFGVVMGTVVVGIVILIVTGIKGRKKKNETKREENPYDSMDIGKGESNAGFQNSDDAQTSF

In the case of `CCCC[C@H](NC(=O)[C@@H]1CCCN1C(=O)CNC(=O)[C@H](CCCCN)NC(=O)[C@H](Cc1cnc[nH]1)NC(=O)[C@H](CO)NC(=O)[C@H](CC(C)C)NC(=O)[C@H](CCCNC(=N)N)NC(=O)[C@@H]1CCCN1C(=O)[C@H](CCCNC(=N)N)NC(=O)[C@@H]1CCC(=O)N1)C(=O)N[C@@H](Cc1cccc2ccccc12)C(=O)NC(Cc1ccccc1)(Cc1ccccc1)C(=O)O` (HELM PEPTIDE1{[Glp].R.P.R.L.S.H.K.G.P.[Nle].[O=C([C@H](Cc1cccc2ccccc12)N[*:1])[*:2]].[O=C(O)C(Cc1ccccc1)(Cc1ccccc1)N[*:1]]}$$$$V2.0), the Activity in data set [1] is given as 30 mmHg.
`CCCC[C@H](NC(=O)[C@@H]1CCCN1C(=O)CNC(=O)[C@H](CCCCN)NC(=O)[C@H](Cc1cnc[nH]1)NC(=O)[C@H](CO)NC(=O)[C@H](CC(C)C)NC(=O)[C@H](CCCNC(=N)N)NC(=O)[C@@H]1CCCN1C(=O)[C@H](CCCNC(=N)N)NC(=O)[C@@H]1CCC(=O)N1)C(=O)N[C@H](Cc1cccc2ccccc12)C(=O)N1Cc2ccccc2C[C@H]1C(=O)O` registered a Ki in data set [2] (hek293) of 0.08 nM. For the same molecule, the results for the EC50 in data set [3] (hek293), in data set [4] (hek293) and in data set [5] (hek293) were 4.2 nM, 28 nM and 33 nM, respectively. The half-life in data set [6] was 6.1 h.
On to `CCCC[C@H](NC(=O)[C@@H]1CCCN1C(=O)CNC(=O)[C@H](CCCCN)NC(=O)[C@H](Cc1cnc[nH]1)NC(=O)[C@H](CO)NC(=O)[C@H](CC(C)C)NC(=O)[C@H](CCCNC(=N)N)NC(=O)[C@@H]1CCCN1C(=O)[C@H](CCCNC(=N)N)NC(=O)[C@@H]1CCC(=O)N1)C(=O)N[C@@H](Cc1cccc2ccccc12)C(=O)N1Cc2ccccc2C[C@@H]1C(=O)O`, for which the Ki in data set [2] was determined as 0.09 nM. For the same molecule, the EC50 in data set [3] turned out to be 1.6 nM; in data set [4], 15 nM; in data set [5], 32 nM. Further, the half-life in data set [6] was 3.4 h.
Molecule `CCCC[C@H](NC(=O)[C@@H]1CCCN1C(=O)CNC(=O)[C@H](CCCCN)NC(=O)[C@H](Cc1cnc[nH]1)NC(=O)[C@H](CO)NC(=O)[C@H](CC(C)C)NC(=O)[C@H](CCCNC(=N)N)NC(=O)[C@@H]1CCCN1C(=O)[C@H](CCCNC(=N)N)NC(=O)[C@@H]1CCC(=O)N1)C(=O)N1CCC[C@H]1C(=O)N1Cc2ccccc2C[C@@H]1C(=O)O` gave a Ki in data set [2] of 0.07 nM. The 50% effective concentration (EC50) is 1 nM in data set [3], 23 nM in data set [4] and 10 nM in data set [5]. In addition, the half-life in data set [6] is 0.8 h.
As to `CCCC[C@H](NC(=O)[C@@H]1CCCN1C(=O)CNC(=O)[C@H](CCCCN)NC(=O)[C@H](Cc1cnc[nH]1)NC(=O)[C@H](CO)NC(=O)[C@H](CC(C)C)NC(=O)[C@H](CCCNC(=N)N)NC(=O)[C@@H]1CCCN1C(=O)[C@H](CCCNC(=N)N)NC(=O)[C@@H]1CCC(=O)N1)C(=O)N[C@H]1Cc2c([nH]c3ccccc23)CN([C@@H](Cc2ccccc2)C(=O)O)C1=O`, in data set [1], the Activity is listed as 30 mmHg.
Take `CCCC[C@H](NC(=O)[C@@H]1CCCN1C(=O)CNC(=O)[C@H](CCCCN)NC(=O)[C@H](Cc1cnc[nH]1)NC(=O)[C@H](CO)NC(=O)[C@H](CC(C)C)NC(=O)[C@H](CCCNC(=N)N)NC(=O)[C@@H]1CCCN1C(=O)[C@H](CCCNC(=N)N)NC(=O)[C@@H]1CCC(=O)N1)C(=O)N[C@H](Cc1cccc2ccccc12)C(=O)N1Cc2ccccc2C(C)(C)C1C(=O)O` (stereo partly drawn): the inhibition constant (Ki) in data set [2] is 0.16 nM. Besides, the EC50 is 4.1 nM in data set [3], 10 nM in data set [4] and 34 nM in data set [5]. For the same molecule, the half-life in data set [6] is 6.3 h.
`CCCC[C@H](NC(=O)[C@@H]1CCCN1C(=O)CNC(=O)[C@H](CCCCN)NC(=O)[C@H](Cc1cnc[nH]1)NC(=O)[C@H](CO)NC(=O)[C@H](CC(C)C)NC(=O)[C@H](CCCNC(=N)N)NC(=O)[C@@H]1CCCN1C(=O)[C@H](CCCNC(=N)N)NC(=O)[C@@H]1CCC(=O)N1)C(=O)N[C@@H](Cc1c[nH]c2ccccc12)C(=O)N[C@@H](Cc1ccccc1)C(=O)O` had a Ki in data set [2] (hek293) of 0.18 nM. Further, the results for the EC50 in data set [3] (hek293), in data set [4] (hek293) and in data set [5] (hek293) were 3.8 nM, 17 nM and 38 nM, respectively. Moreover, the half-life in data set [6] is 0.2 h. For the same molecule, the Stabilty entry in data set [7] is listed as “Unstable”.
In the case of `CCCC[C@H](NC(=O)[C@@H]1CCCN1C(=O)CNC(=O)[C@H](CCCCN)NC(=O)[C@H](Cc1cnc[nH]1)NC(=O)[C@H](CO)NC(=O)[C@H](CC(C)C)NC(=O)[C@H](CCCNC(=N)N)NC(=O)[C@@H]1CCCN1C(=O)[C@H](CCCNC(=N)N)NC(=O)[C@@H]1CCC(=O)N1)C(=O)N[C@H](Cc1cccc2ccccc12)C(=O)N1Cc2ccccc2C(C)C1C(=O)O` (stereo partly drawn), the Ki in data set [2] was determined as 0.4 nM. Further, the EC50 in data set [3] worked out at 4.3 nM; in data set [4] it was 111 nM; in data set [5] it was 44 nM. For the same molecule, the half-life in data set [6] is 5.3 h.
`CCCC[C@H](NC(=O)[C@@H]1CCCN1C(=O)CNC(=O)[C@H](CCCCN)NC(=O)[C@H](Cc1cnc[nH]1)NC(=O)[C@H](CO)NC(=O)[C@H](CC(C)C)NC(=O)[C@H](CCCNC(=N)N)NC(=O)[C@@H]1CCCN1C(=O)[C@H](CCCNC(=N)N)NC(=O)[C@@H]1CCC(=O)N1)C(=O)N[C@H](Cc1cccc2ccccc12)C(=O)N1Cc2[nH]c3ccccc3c2C[C@@H]1C(=O)O` displayed a Ki in data set [2] of 1.01 nM. Also, the EC50 in data set [3] turned out to be 6 nM; in data set [4], 25 nM; in data set [5], 96 nM. Further, in data set [6], the half-life was 7.8 h.
In data set [2], `CCCC[C@H](NC(=O)[C@@H]1CCCN1C(=O)CNC(=O)[C@H](CCCCN)NC(=O)[C@H](Cc1cnc[nH]1)NC(=O)[C@H](CO)NC(=O)[C@H](CC(C)C)NC(=O)[C@H](CCCNC(=N)N)NC(=O)[C@@H]1CCCN1C(=O)[C@H](CCCNC(=N)N)NC(=O)[C@@H]1CCC(=O)N1)C(=O)N1CCC[C@H]1C(=O)NC(Cc1ccccc1)(Cc1ccccc1)C(=O)O` showed a Ki of 0.04 nM. Besides, the EC50 in data set [3] is 1.5 nM; in data set [4] it was 10 nM; in data set [5], 19 nM. Besides, in data set [6], the half-life is 0.5 h.
In data set [2], `CCCC[C@H](NC(=O)[C@@H]1CCCN1C(=O)CNC(=O)[C@H](CCCCN)NC(=O)[C@H](Cc1cnc[nH]1)NC(=O)[C@H](CO)NC(=O)[C@H](CC(C)C)NC(=O)[C@H](CCCNC(=N)N)NC(=O)[C@@H]1CCCN1C(=O)[C@H](CCCNC(=N)N)NC(=O)[C@@H]1CCC(=O)N1)C(=O)N[C@H](Cc1cccc2ccccc12)C(=O)N[C@H](Cc1cc(C2CCCC2)c(O)c(C2CCCC2)c1)C(=O)O` yielded a Ki of 1.1 nM. Moreover, the concentration giving a half-maximal response (EC50) amounted to 10 nM in data set [3], 178 nM in data set [4] and 95 nM in data set [5]. The half-life in data set [6] is greater than 24 h.
Consider `CCCC[C@H](NC(=O)[C@@H]1CCCN1C(=O)CNC(=O)[C@H](CCCCN)NC(=O)[C@H](Cc1cnc[nH]1)NC(=O)[C@H](CO)NC(=O)[C@H](CC(C)C)NC(=O)[C@H](CCCNC(=N)N)NC(=O)[C@@H]1CCCN1C(=O)[C@H](CCCNC(=N)N)NC(=O)[C@@H]1CCC(=O)N1)C(=O)N[C@@H](Cc1cccc2ccccc12)C(=O)N[C@@H](Cc1ccccc1)C(=O)O`, for which the Ki in data set [2] (hek293) turned out to be 0.12 nM. Besides, the values for the concentration giving a half-maximal response (EC50) in data set [3] (hek293), in data set [4] (hek293) and in data set [5] (hek293) were 4.4 nM, 9.2 nM and 41 nM, respectively. In data set [6], the half-life is 0.4 h.
`CCCC[C@H](NC(=O)[C@@H]1CCCN1C(=O)CNC(=O)[C@H](CCCCN)NC(=O)[C@H](Cc1cnc[nH]1)NC(=O)[C@H](CO)NC(=O)[C@H](CC(C)C)NC(=O)[C@H](CCCNC(=N)N)NC(=O)[C@@H]1CCCN1C(=O)[C@H](CCCNC(=N)N)NC(=O)[C@@H]1CCC(=O)N1)C(=O)N1CCC[C@H]1C(=O)N1Cc2ccccc2C[C@H]1C(=O)O` yielded a Ki in data set [2] of 1.1 nM. For the same molecule, the EC50 in data set [3] came out at 2.5 nM; in data set [4], 88 nM; in data set [5] it was 67 nM. Moreover, the half-life in data set [6] is 1.3 h.
